# The list is not random: actives were taken first. Their share in the collection is about 2.2%.
# NR2E3 ag-1 – NR2E3 agonists in two-hybrid cells, primary screen, cell-based, luminescence, CHO-S, Gal4-NCOR/VP16-NR2E3 | luciferase | inhibition of corepressor binding, % at 3.98 µM | actives 0.35% (n = 360,000);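 active = inhibition above the mean of all tested compounds plus 3 SD, cut at about 70% in these data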;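 note: 0% = DMSO with NR2E3 transfected cells and 100% = cells lacking NR2E3 construct; higher means lower luciferase signal from less NR2E3 corepressor binding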
# FGF22 binding – binders of human FGF22 protein, primary screen, FGF22 synaptogenesis inhibitor project, biophysical, thermal shift, single point; AID 651658, 2012; activity (Tm shift, normalised), % at 9.99 µM; actives 1.5% (n = 340,000); recombinant FGF22 thermal shift, SYPRO orange fluorescence; percent of sucrose octasulfate shift, DMSO zero;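 active = mean Tm shift, scaled 0 neutral to 100 positive control, at about 1.3% or above, every replicate too, limit read from the data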
# Target sequence (Q9HCT0 whole entry, looked up): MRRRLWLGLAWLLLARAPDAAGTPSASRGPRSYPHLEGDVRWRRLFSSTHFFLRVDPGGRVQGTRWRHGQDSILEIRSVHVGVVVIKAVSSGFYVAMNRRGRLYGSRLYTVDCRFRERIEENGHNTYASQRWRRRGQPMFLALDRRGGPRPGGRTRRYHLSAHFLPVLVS
# NR2E3 ag-2 – inhibitors of NR2E3-RetCOR corepressor binding, primary screen, NR2E3 agonist project, biochemical, TR-FRET, GST-NR2E3, biotin-RetCOR; inhibition of corepressor binding, % at 4.78 µM; Photoreceptor-specific nuclear receptor (Homo sapiens), Q9Y5X4; 1536-well; actives 0.12% (n = 320,000);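 active = percent inhibition above the cutoff of mean plus 3 SD of all tested compounds, set per screening campaign, cut at about 20% in these data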;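 note: 0% = DMSO wells and 100% = biotin wells as full block of FRET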
#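 System: GST-tagged NR2E3 plus biotinylated RetCOR corepressor; Buffer or medium: pH 7.5 Tris-based buffer; Probe or stimulus: RetCOR corepressor, biotinylated, 7 nM; Doses: compound at 4.8 µM, single dose; Schedule: 5 h incubation at 4 °C; Technique: time-resolved FRET; Evaluation: percent inhibition of TR-FRET ratio; Replication: one well per compound, singlicate testing.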
# Jurkat NFkB inh – inhibitors of induced NF-kB luciferase reporter, primary screen, TCR NF-kB activation inhibitor project, cell-based, luminescence, uHTS | Jurkat, PMA/ionomycin-induced NF-kB luciferase reporter | inhibition, % at 4 µM | actives 0.53% (n = 330,000); in the data active = inhibition above about 50%
# 697 NFkB inh – inhibitors of PMA/ionomycin-induced NF-kB reporter, 697 cells, primary screen, B-cell NF-kB inhibitor project, cell-based, luminescence, uHTS. 697 B-cell NF-kB luciferase reporter, 16 h. inhibition, % at 4 µM. actives 0.33% (n = 330,000); in the data active = inhibition above about 35%
# miR-122 sensor – miR-122 Renilla sensor signal increase in Huh7, primary screen, miR-122 inhibitor project, cell-based, single point, plate reader; Huh7 miR-122 Renilla luciferase sensor, 48 h; neutral wells = 0, positive control = 100; activation (reporter increase), % at 12.5 µM; actives 0.3% (n = 340,000); AID 602342, 2012;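 active = mean replicate activation score at least 90 and every replicate individually at or above 90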;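 note: higher luciferase means less miR-122 activity so hits act as miR-122 inhibitors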
# The depositor's hits bear a star; . = no result given; [ ] = dose if it differs, or a comment.
SMILES,NR2E3 ag-1,FGF22 binding,NR2E3 ag-2,Jurkat NFkB inh,697 NFkB inh,miR-122 sensor
COc1cccc2oc3ccc(C#Cc4ccccn4)cc3c(=O)c12,-90.5,-0.1,1.4,-138.1,-133.9,-2.6
CCCCn1c(NC(=O)c2ccc(F)cc2)c(C#N)c2nc3ccccc3nc21,.,.,21.6*,-3.1,-2.9,.
COC(=O)c1c(N2C(=O)Nc3ccccc3N2O)sc(C)c1C,-5.4,43.2*,6.1,13.6,5.2,-5.1
Cc1ccccc1S(=O)(=O)N1C(c2ccc(Cl)cc2)CC=C(C(=O)O)C1c1cccc(Cl)c1 (configuration not stated),.,1.3,.,.,.,.
C[C@@H]1CN([C@@H](C)CO)C(=O)c2cc(-c3cccc(F)c3)cnc2O[C@@H]1CN(C)S(=O)(=O)c1cccc(F)c1,.,0.2,.,.,.,4.1[16.7 µM]
C[C@@H]1CN([C@H](C)CO)C(=O)c2cc(C#Cc3ccccc3F)cnc2O[C@H]1CN(C)C(=O)c1ccc2c(c1)OCO2,.,-0.7,.,.,.,-14.5[16.7 µM]
Cc1ccc(S(=O)(=O)N(C)C[C@@H]2Oc3ncc(-c4ccccc4)cc3C(=O)N([C@H](C)CO)C[C@H]2C)cc1,.,0.0,.,.,.,-4.6[16.7 µM]
O=S(=O)(Nc1cccc(Cl)c1)c1cccc(-n2cnnn2)c1,-15.6,43.8*,.,-17.2,-21.5,57.0
COc1ccc(/C=N\NC(=O)c2ccc([N+](=O)[O-])cc2)cc1COc1c(F)c(F)cc(F)c1F,-14.1,0.1,.,12.1,5.8,-6.1
COc1ccccc1CC(=O)NC(=O)c1ccccc1O,10.3,0.1,6.8,-8.9,13.8,-2.0
O=C(O)C(Cc1ccccc1)N1C(=O)/C(=C/C=C/c2ccco2)SC1=S (configuration not stated),-23.3,-0.1,.,.,.,-12.1
O=C(O)C1=CCC(c2ccc(Cl)c(Cl)c2)N(S(=O)(=O)c2ccc(F)cc2)C1c1cccc(F)c1 (configuration not stated),.,43.4*,.,.,.,.
O=C(C[C@@H]1C=C[C@H](NC(=O)c2ccc3c(c2)OCO3)[C@@H](CO)O1)NCc1ccc(Cl)cc1,.,-0.6,.,.,.,.
COc1cccc(CNC(=O)C[C@@H]2CC[C@H](NC(=O)C3CC3)[C@@H](CO)O2)c1,.,0.0,.,.,.,.
C[C@@H]1CN([C@H](C)CO)C(=O)c2cc(/C=C/c3ccccc3)cnc2O[C@H]1CN(C)S(=O)(=O)c1ccccc1,.,-0.1,.,.,.,-7.9[16.7 µM]
COc1ccccc1NC(=O)N[C@@H]1CC[C@@H](CCNS(=O)(=O)c2ccccc2)O[C@@H]1CO,.,0.1,.,.,.,1.9[16.7 µM]
Cc1ccc(S(=O)(=O)Nc2ccc3c(c2)C(=O)N([C@@H](C)CO)C[C@H](C)[C@H](CN(C)C(=O)Nc2ccc(F)cc2)OCCCC[C@@H](C)O3)cc1,.,-0.5,.,.,.,94.1*[16.7 µM]
O=C(O)c1cc(-c2ccco2)nn1-c1cccc(Cl)c1,-12.7,43.2*,3.2,-9.3,-9.1,.
CC(C)CC(=O)Nc1cccc(-c2nc3ccccc3[nH]2)c1,-25.2,0.3,5.2,-19.6,-30.1,158.1*
CS(=O)(=O)N(CC(=O)NCCSc1ccccn1)c1ccc(F)cc1,2.5,43.1*,4.2,-7.6,0.0,.
O=C(O)C(Cc1c[nH]c2ccccc12)NS(=O)(=O)c1ccc(Cl)cc1 (configuration not stated),-4.9,43.5*,-4.1,-8.3,-0.5,.
Cc1cc2nnc(SCC(=O)N(C)C3CCS(=O)(=O)C3)n2c2ccccc12 (configuration not stated),-17.5,43.1*,3.6,5.9,6.1,-4.4
COc1ccc2[nH]c(=O)c(CN(Cc3ccccc3)C(=S)NCC3CCCO3)cc2c1 (configuration not stated),-5.1,43.8*,3.4,7.2,-3.6,.
COc1ccc(S(=O)(=O)N(C)CC(=O)Nc2ccc(C)cc2)cc1OC,-14.9,43.0*,2.6,-1.0,19.9,-5.3
CSc1ccc(-c2nc(CSCC(=O)N3CCOCC3)c(C)o2)cc1,-32.4,.,-1.6,8.2,-47.3,6.1
COc1cc(S(=O)(=O)NCc2cccnc2)c(OC)cc1Br,16.7,.,0.1,18.6,15.3,108.2*

# Assay outcomes from PubChem BioAssay.
